One data set has as its system HT-22. As to the kind of experiment: Cytotoxicity against mouse HT22 cells assessed as decrease in cell viability at 10 uM by MTT assay relative to control. Conditions: ht-22, 10 µM. The class given is cell-based. An outline of the steps:
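HT-22 immortalized hippocampal neuronal cells incubated with compound at 10 μM; viability read by MTT assay and expressed as % of control.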
For orientation: Tetrazolium assays rely on reduction of a dye to a coloured formazan, in cell work by metabolically active cells.

A further data set addresses hERG (KCNH2) (Homo sapiens, UniProt Q12809). Briefly: Inhibition of human ERG at 10 uM relative to control. The method, boiled down:
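hERG channel blocking tested at 10 μM, reported as % inhibition.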

For the next data set, the system named is Mus musculus. As to the kind of experiment: In vivo inhibition of glutaminyl cyclase in ICR mouse brain extract assessed as decrease in levels of human pyroglutamyl-beta-amyloid (1 to 40) containing N-terminal pyroglutamte at position 3 at 25 mg/kg, icv measured next day by sandwich ELISA relative to control. The data set is classed as functional. Conditions: central. The method, boiled down: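 Male ICR mice (25 g, n = 4) received icv injection of human Aβ3-40 (5 μL of 1 μg/μL in PBS, 5 µg) into deep cortical/hippocampal tissue via stereotaxic frame, then compound at 25 mg/kg icv. Brain extracts taken next day; Aβ N3pE-40 quantified by sandwich ELISA, expressed as % inhibition versus vehicle control.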
(ELISA stands for enzyme-linked immunosorbent assay.)

Sequence of hERG (KCNH2) (Q12809 whole entry): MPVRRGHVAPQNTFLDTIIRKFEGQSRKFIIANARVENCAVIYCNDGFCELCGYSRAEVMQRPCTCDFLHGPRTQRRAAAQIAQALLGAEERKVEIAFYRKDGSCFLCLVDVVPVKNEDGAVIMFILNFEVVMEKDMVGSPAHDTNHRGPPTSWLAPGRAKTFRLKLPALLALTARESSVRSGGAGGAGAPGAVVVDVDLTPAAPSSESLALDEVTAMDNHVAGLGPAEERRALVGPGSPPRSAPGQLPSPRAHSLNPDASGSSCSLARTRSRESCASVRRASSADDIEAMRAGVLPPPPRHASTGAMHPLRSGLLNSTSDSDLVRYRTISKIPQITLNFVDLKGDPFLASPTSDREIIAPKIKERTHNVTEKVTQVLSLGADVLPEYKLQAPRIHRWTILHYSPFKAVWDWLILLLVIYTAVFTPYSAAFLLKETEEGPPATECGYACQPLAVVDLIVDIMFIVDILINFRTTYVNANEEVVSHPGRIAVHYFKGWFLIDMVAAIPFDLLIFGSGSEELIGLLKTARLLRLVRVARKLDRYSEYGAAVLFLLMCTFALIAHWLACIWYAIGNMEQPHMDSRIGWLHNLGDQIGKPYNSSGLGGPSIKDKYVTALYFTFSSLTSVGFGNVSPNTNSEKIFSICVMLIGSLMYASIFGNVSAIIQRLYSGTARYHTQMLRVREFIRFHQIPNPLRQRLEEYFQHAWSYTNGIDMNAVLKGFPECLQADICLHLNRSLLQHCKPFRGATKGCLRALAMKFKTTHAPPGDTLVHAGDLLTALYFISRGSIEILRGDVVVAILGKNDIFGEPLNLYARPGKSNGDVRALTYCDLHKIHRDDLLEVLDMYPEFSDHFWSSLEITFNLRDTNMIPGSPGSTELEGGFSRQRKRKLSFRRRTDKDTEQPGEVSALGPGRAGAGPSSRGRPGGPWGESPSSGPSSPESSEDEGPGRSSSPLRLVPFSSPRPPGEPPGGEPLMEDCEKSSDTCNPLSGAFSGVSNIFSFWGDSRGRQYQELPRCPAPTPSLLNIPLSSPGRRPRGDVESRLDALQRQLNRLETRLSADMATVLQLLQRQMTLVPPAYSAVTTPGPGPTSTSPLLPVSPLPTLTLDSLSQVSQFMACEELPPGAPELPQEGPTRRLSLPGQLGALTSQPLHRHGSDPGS

One may read the inhibition as the share of the control response that was lost under treatment. For orientation: inhibition in vivo means the change of the read-out against control, counted positive when it falls. Take `COc1ccc(NC(=S)NCCCn2cncc2C)cc1OCCN`: the Activity in the data set with HT-22 came out at 100%. The compound also returned an inhibition at 10 µM at hERG (KCNH2) of 15.3%. In the data set on Mus musculus, the inhibition in vivo at 25 mg/kg worked out at 35.3%.
Taken in the same sequence, the figures for `Cc1cncn1CCCNC(=S)Nc1ccc(/C=C/C(=O)N2CCN(CCN)CC2)cc1` were 100%, 7.2% and 22.9%.
Regarding `COc1ccc(NC(=S)NCCCn2cncc2C)cc1OCCCCN`, the Activity in the data set with HT-22 amounted to 100%. Also, the inhibition at 10 µM against hERG (KCNH2) turned out to be 2.8%. Also, the inhibition in vivo at 25 mg/kg with Mus musculus is 36.6%.
In the same order, the values of `COc1ccc(NC(=S)NCCCn2cncc2C)cc1OCCCC1CCNCC1` are 100%, 25.6% and 5.5%.
With `COc1ccc(NC(=S)NCCCn2cncc2C)cc1OCCCN`, the Activity in the data set on HT-22 came out at 100%. At hERG (KCNH2), this compound came in with an inhibition at 10 µM of 8.8%. In addition, the inhibition in vivo at 25 mg/kg in the data set on Mus musculus turned out to be 12.8%.
As to `COc1ccc(NC(=S)NCCCn2cncc2C)cc1OCCCCC1CCNCC1`, the Activity with HT-22 is recorded as 100%. For the same compound, the inhibition at 10 µM against hERG (KCNH2) stood at 35.1%. Moreover, the inhibition in vivo at 25 mg/kg with Mus musculus was 14.4%.
For the compound `COc1ccc(NC(=S)NCCCn2cncc2C)cc1OCCC1CCNCC1`, the Activity in the data set with HT-22 worked out at 100%. The compound also came in with an inhibition at 10 µM against hERG (KCNH2) of 14.9%. In the data set with Mus musculus, the inhibition in vivo at 25 mg/kg stood at 1.8%.
For the compound `Cc1cncn1CCCNC(=S)Nc1ccc(OCC(=O)NC2CCN(CCN)CC2)cc1`, the Activity in the data set with HT-22 came out at 100%. 10 µM produced 19.9% inhibition at hERG (KCNH2).

The record behind these values is ChEMBL document CHEMBL4118145, “Structure-activity relationship investigation of Phe-Arg mimetic region of human glutaminyl cyclase inhibitors” (Bioorg Med Chem, 2018).
